Screens as filed in PubChem.
A selection: hits, their analogues and other compounds. The true share with any hit is near 5.8%.
GASC1 inh: inhibitors of human demethylase GASC-1 KDM4C; Q9H3R0; GST-KDM4C 2-372, H3K9me3 peptide, LANCE TR-FRET; inhibition, % at 12.5 µM; 96,000 tested, 0.15% active;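 active means mean replicate inhibition above about 25%, with at least 55% of replicates also reaching it, limit read from the data, passing the limit was not always enough; inconclusive means only one of those two conditions met; inactive means neither condition met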
Target sequence (Q9H3R0 2-372 limits assumed): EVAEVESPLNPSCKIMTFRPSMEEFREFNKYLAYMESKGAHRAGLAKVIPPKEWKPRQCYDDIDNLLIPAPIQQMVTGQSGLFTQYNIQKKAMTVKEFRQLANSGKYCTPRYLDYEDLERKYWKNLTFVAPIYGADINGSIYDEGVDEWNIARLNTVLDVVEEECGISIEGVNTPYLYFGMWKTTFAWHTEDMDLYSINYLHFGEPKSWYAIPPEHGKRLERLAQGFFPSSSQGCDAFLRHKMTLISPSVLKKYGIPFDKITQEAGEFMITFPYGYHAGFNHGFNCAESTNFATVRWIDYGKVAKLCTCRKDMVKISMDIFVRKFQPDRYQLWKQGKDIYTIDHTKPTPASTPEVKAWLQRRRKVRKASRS
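System – N-terminal GST-fused human GASC-1 (KDM4C) fragment, residues 2-372 · Input – enzyme final amount 10 nM · Technique – LANCE TR-FRET, Eu antibody, ULight-streptavidin, EDTA, ex 340 nm, em 618/671 nm · Medium – HEPES buffer, pH 7.5, plus ascorbate · Incubation – enzyme reaction 30 min, then detection 60 min, both room temperature · Reagent – H3K9me3 peptide with Fe(II)/2OG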
Pf Dd2 growth: blocks growth of Plasmodium falciparum Dd2 parasites. activity change, % at 10 µM. AID 1159554. 94,000 tested, 2.3% active. P. falciparum Dd2 growth, SYBR Green, 72 h; active compounds read low; in the data active means activity change below about -80%; inconclusive means no clear call, values can overlap the other calls
IDH1 mut inh: IDH1 R132H (human) inhibition; O75874; IDH1 R132H reductase, diaphorase/resazurin fluorescence, 60 min; inhibition, % at 10 µM; 70,000 tested, 0.18% active; in the data active means inhibition above about 34%; inconclusive means no clear call, values can overlap the other calls; inactive means below about 11%;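 further: 0% = DMSO and 100% = no enzyme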
T cruzi growth-1: T. cruzi proliferation inhibition; T. cruzi beta-gal in NIH3T3, GalScreen luminescence, 90 h; inhibition, % at 8.34 µM; 77,000 tested, 5.9% active; AID 624255;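 active means mean inhibition above about 93%, with at least 55% of replicates each passing it, limit read from the data, passing the limit was not always enough; inconclusive means only one of those two conditions holds; inactive means neither condition holds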
T cruzi growth-2: blocks T. cruzi growth in NIH3T3 host cells. shares compounds with T cruzi growth-1. T. cruzi beta-gal in NIH3T3, GalScreen luminescence, 90 h. inhibition, % at 8.35 µM. 5,600 tested, 72% active;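 active means mean replicate inhibition above about 95% and at least 55% of replicates individually reaching it, limit read from the data; inconclusive means only one of the two criteria is met; inactive means neither criterion is met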
T cruzi growth-3: Trypanosoma cruzi proliferation inhibition; shares compounds with T cruzi growth-1; T. cruzi beta-gal in NIH3T3, GalScreen luminescence, 90 h; inhibition, % at 2.09 µM; 5,600 tested, 21% active;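 active means mean inhibition above about 95%, with at least 55% of replicates also reaching it, limit read from the data; inconclusive means meets just one of the two conditions; inactive means meets neither condition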;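 further: plate controls were neutral control median for no effect and positive control median for full effect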
3T3 cytotox: NIH/3T3 (mouse) viability loss | NIH/3T3 viability, CellTiter-Glo ATP luminescence, 90 h | shares compounds with T cruzi growth-1 | AID 651742 | cytotoxicity (signal decrease), % at 8.35 µM | 5,600 tested, 14% active;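 active means mean signal decrease across replicates above about 35% based on untreated-well scatter, with enough replicates individually passing, limit read from the data; inconclusive means no rule stated though some were filed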;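 further: 0% = median of neutral control wells and 100% = median of positive control wells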
NIH3T3 tox 2: NIH/3T3 (mouse) viability loss | shares compounds with T cruzi growth-1 | NIH/3T3 viability, CellTiter-Glo ATP luminescence, 90 h | inhibition, % at 24.9 µM | 5,600 tested, 56% active | AID 651744;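 active means mean loss of cell viability signal at or above a set limit, and enough replicates individually reaching it; inconclusive means meets only the mean limit or only the replicate share; inactive means meets neither condition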;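 further: 0% = median of neutral control wells and 100% = median of positive control wells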
Numbers without * were called inactive; u = inconclusive; x = no result shown.

SMILES	GASC1 inh	Pf Dd2 growth	IDH1 mut inh	T cruzi growth-1	T cruzi growth-2	T cruzi growth-3	3T3 cytotox	NIH3T3 tox 2
Cc1ccc(S(=O)(=O)N[C@@H]2CC[C@H](CCn3cc(-c4ccccc4F)nn3)O[C@H]2CO)cc1	-1.7	-36.0	-0.2	x	x	x	x	x
COC(=O)C[C@@H]1C[C@H]2c3cc(NS(=O)(=O)c4cccc(OC)c4)ccc3O[C@H]2[C@H](CO)O1	7.4	-0.8	-0.2	x	x	x	x	x
Cc1ccc(S(=O)(=O)Nc2ccc3c(c2)C(=O)N([C@H](C)CO)C[C@@H](C)[C@@H](CN(C)S(=O)(=O)c2ccc(C)cc2)OCCCC[C@@H](C)O3)cc1	-1.9	-79.0	x	93.3	x	x	x	x
Cc1ccc(S(=O)(=O)N(C)C[C@H]2Oc3c(NC(=O)CCCCCC(=O)Nc4ccccc4N)cccc3C(=O)N([C@H](C)CO)C[C@@H]2C)cc1	3.3	-64.8	x	x	x	x	x	x
CC(C)NC(=O)Nc1ccc2c(c1)C(=O)N([C@H](C)CO)C[C@@H](C)[C@H](CN(C)Cc1ccc(Cl)c(Cl)c1)O2	-0.3	-17.6	-2.1	30.1	x	x	x	x
O=C(C1CCC1)N1CCCCN2[C@@H](CO)[C@H](c3ccc(-c4ccncc4)cc3)[C@@H]2C1	4.8	-0.7	x	u	101.8*	87.5	14.7	u
COc1ccc(NC(=O)N2CC(=O)N3[C@H](CO)[C@@H](c4ccc(Br)cc4)[C@H]3C2)cc1	3.0	-25.3	x	x	x	x	x	x
CO[C@H](CN(C)C(=O)C1CCOCC1)[C@H](C)CN(C(=O)Nc1ccc(C(F)(F)F)cc1)[C@H](C)CO	0.6	12.4	0.1	113.5*	104.2*	39.3	11.2	44.9*
COc1ccc2nc(SCC(=O)N3CCCc4ccccc43)[nH]c2c1	x	x	0.0	x	x	x	x	x
C[C@@H]1CN([C@@H](C)CO)C(=O)c2cc(NC(=O)Nc3ccc(C(F)(F)F)cc3)ccc2O[C@@H](C)CCCCO[C@H]1CN(C)Cc1ccc(C(F)(F)F)cc1	-0.3	-68.0	-1.3	u	-41.4	-40.5	6.0	-10.9
CC(C)CC#Cc1ccc([C@@H]2[C@@H](CO)N3CCCCN(C(=O)Nc4ccccc4)C[C@H]23)cc1	-0.4	-31.1	x	u	94.3	84.5	59.2*	106.4*
CN(C)C(=O)c1cccc(-c2ccc([C@@H]3[C@@H](CO)N(C(=O)C4CCC4)[C@H]3C#N)cc2)c1	-2.2	-5.0	x	100.8*	-25.1	3.9	-15.4	0.6
C[C@@H]1CN([C@H](C)CO)S(=O)(=O)c2ccc(C#CC3CCCCC3)cc2O[C@H]1CN(C)C	-1.5	-58.7	0.0	84.4	x	x	x	x
C[C@@H]1CN([C@H](C)CO)S(=O)(=O)c2ccc(-c3ccncc3)cc2O[C@@H]1CN(C)C(=O)c1cccc(F)c1	0.5	-21.1	0.7	104.3*	88.9	53.8	9.2	55.2*
CN(C)c1ccc2c(c1)[C@H]1C[C@H](CC(=O)NCc3ccc(-c4ccccc4)cc3)O[C@@H](CO)[C@H]1O2	4.0	-36.8	-1.5	113.7*	110.3*	102.4*	5.4	4.3
N#C[C@@H]1[C@@H](c2ccc(C#CC3(O)CCCC3)cc2)[C@@H](CO)N1C(=O)C1CCCCC1	0.4	8.9	x	97.1*	109.6*	84.1	22.8	u
N#C[C@H]1[C@@H](c2ccc(C#CC3CCCCC3)cc2)[C@H](CO)N1C(=O)Cc1ccccn1	-0.9	-34.4	x	99.8*	100.6*	103.6*	-32.7	81.5*
C[C@@H]1CN([C@H](C)CO)C(=O)Cc2cc(NS(=O)(=O)c3ccccc3)ccc2O[C@H]1CN(C)S(=O)(=O)c1ccc(Cl)cc1	-0.5	7.2	-0.1	2.1	x	x	x	x
C[C@H]1CN([C@@H](C)CO)C(=O)c2cccc(NC(=O)CCCCCC(=O)Nc3ccccc3N)c2O[C@@H]1CN(C)S(=O)(=O)c1ccc(Cl)cc1	-3.3	u	1.2	105.9*	104.5*	69.4	31.0	20.6
C[C@H](CO)N1C[C@H](C)[C@H](CN(C)S(=O)(=O)c2ccccc2)Oc2c(NS(=O)(=O)c3cccs3)cccc2C1=O	-0.2	-13.6	x	36.5	x	x	x	x
O=C(c1cccc(F)c1)N1CCCCN2[C@H](CO)[C@H](c3ccc(-c4ccc(F)cc4)cc3)[C@H]2C1	x	-37.8	x	111.0*	101.7*	84.8	16.1	104.1*
O=C(C[C@@H]1CC[C@@H]2[C@H](COC[C@H](O)CN2Cc2cccc(C(F)(F)F)c2)O1)NCc1ccc(Cl)cc1	-1.7	-23.1	x	82.1	x	x	x	x
CN(C)C(=O)c1cccc(-c2ccc([C@@H]3[C@@H](CO)N4CCCCN(C(=O)C5CCC5)C[C@@H]34)cc2)c1	-1.1	3.8	x	44.3	x	x	x	x
C[C@@H]1CCCCO[C@@H](CN(C)C(=O)Nc2cccc3ccccc23)[C@@H](C)CN([C@@H](C)CO)C(=O)c2cc(N(C)C)ccc2O1	-1.9	-75.8	-0.1	56.7	x	x	x	x
CCCC#Cc1ccc([C@H]2[C@@H](C#N)N(C(=O)C3CCCC3)[C@@H]2CO)cc1	-3.4	-39.0	x	102.5*	100.1*	103.7*	-5.8	15.4
SMILES	GASC1 inh	Pf Dd2 growth	IDH1 mut inh	T cruzi growth-1	T cruzi growth-2	T cruzi growth-3	3T3 cytotox	NIH3T3 tox 2
O=C(C1CCC1)N1CCCCN2[C@H](CO)[C@H](c3ccc(C#CC4CCCC4)cc3)[C@H]2C1	x	-52.4	x	101.1*	103.6*	94.9	22.2	103.3*
C[C@H]1CN([C@@H](C)CO)C(=O)c2cccc(NS(=O)(=O)c3ccc(Cl)cc3)c2O[C@H]1CN(C)Cc1ccc(C(=O)Nc2ccccc2N)cc1	-0.8	-89.1*	0.3	104.2*	89.7	81.2	6.4	38.5*
COc1ccc(-c2cnc3c(c2)C(=O)N([C@@H](C)CO)C[C@H](C)[C@H](CN(C)C(=O)CN(C)C)O3)cc1	-1.5	25.6	0.4	49.3	x	x	x	x
C[C@H](CO)N1C[C@H](C)[C@@H](CN(C)Cc2ccc(-c3ccccc3)cc2)Oc2cc(C#C[C@@H](C)O)ccc2S1(=O)=O	-1.4	-61.1	x	97.0*	87.2	107.1*	108.7*	103.5*
C/C=C/c1cnc2c(c1)C(=O)N([C@H](C)CO)C[C@H](C)[C@H](CN(C)S(=O)(=O)c1ccc(F)cc1)O2	-1.6	-8.7	14.4	-5.1	x	x	x	x
Cc1cccc(S(=O)(=O)N2CC[C@@H]3[C@H](CO)Nc4ccc(C#Cc5ccccc5F)cc4[C@@H]32)c1	-1.2	-29.1	x	23.8	x	x	x	x
O=C(Nc1cccc(F)c1)N1CC(=O)N2[C@H](C1)[C@H](c1ccc(-c3cccc(F)c3)cc1)[C@@H]2CO	0.9	25.9	x	x	x	x	x	x
